Most compounds without a hit are left out; they make up all but 12% or so of the library.
ROMK mod – modulates human ROMK potassium channel activity; Tet-inducible ROMK, thallium flux fluorescence; actives lie on both sides; AID 1918; P48048; 130,000 tested, 2% active; B-score at 10 µM;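 active means signal ratio slope over the read window, or its plate-corrected B-score, at least 3 SD from the plate mean, either direction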;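 further: B-score of the F/F0 ratio slope over 7 to 12 s after thallium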
Diaphorase inh – inhibits diaphorase or chemically oxidizes, flagging diaphorase assay artifacts; diaphorase resazurin-to-resorufin fluorescence, NADH, 16 min; bacterial (C. kluyveri) enzyme, not human; inhibition, % at 20 µM; 190,000 tested, 0.69% active; AID 1217;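 active means primary screen inhibition at 20 µM above a set limit, cut at about 50% in these data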;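 further: plate controls were DMSO with full reaction for no effect and wells lacking NADH for full effect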
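Assay system: diaphorase enzyme from Clostridium kluyveri; Input: enzyme working solution with 0.14 U/mL diaphorase; Timing: 16 min at room temperature; Technique: resorufin fluorescence, excitation 544 nm, emission 590 nm; Benchmarks: positive control minus NADH, DMSO neutral control.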
L major viab – Leishmania major promastigote growth inhibition; Leishmania major promastigotes, resazurin fluorescence viability; inhibition, % at 10 µM; 200,000 tested, 9% active; AID 1063; in the data active means inhibition above about 50%;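 further: promastigotes grown with compound for 44 hours at 28 °C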
Diaph act CS – activates diaphorase or chemically reduces, flagging diaphorase assay artifacts | Diaphorase/resazurin coupled assay, resorufin fluorescence, 16 min; stronger effect = higher value; 1 = vehicle wells, 0 = NADH-free wells | activation factor at 20 µM | 190,000 tested, 0.005% active;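 active means diaphorase activity raised at least twofold by the compound at 20 µM; inactive means activation factor below 2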
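Measured by – red resorufin fluorescence at 544/590 nm excitation/emission · Test system – Clostridium kluyveri diaphorase, purified enzyme · Incubation – reaction time 16 min, room temperature · Buffer or medium – 50 mM HEPES pH 7.4 with 4.542 mM MgCl2, 0.005% Tween 20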
WT yeast gro inh – growth inhibition of WT yeast, mitochondrial fusion screen; AID 1362; mitochondrial fusion phenotypic screen, WT strain; 190,000 tested, 2.1% active; inhibition, % at 10 µM; in the data active means inhibition above about 58%; tested in S. cerevisiae
Cl transport mod – modulators of human KCC2 chloride dependent transport; Q9H2X9; KCC2 cells, thallium flux FluoZin-2 fluorescence; B-score of Tl+ flux slope (higher = more flux/activation; lower = inhibition) at 10 µM; 190,000 tested, 2.2% active;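 active means thallium flux slope and its plate-corrected score both differing from the plate sample mean at a set confidence after two filtering rounds, in either direction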;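 further: slope of fluorescence scaled to starting intensity during 10 to 20 s after thallium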
Target sequence (Q9H2X9 whole entry, looked up): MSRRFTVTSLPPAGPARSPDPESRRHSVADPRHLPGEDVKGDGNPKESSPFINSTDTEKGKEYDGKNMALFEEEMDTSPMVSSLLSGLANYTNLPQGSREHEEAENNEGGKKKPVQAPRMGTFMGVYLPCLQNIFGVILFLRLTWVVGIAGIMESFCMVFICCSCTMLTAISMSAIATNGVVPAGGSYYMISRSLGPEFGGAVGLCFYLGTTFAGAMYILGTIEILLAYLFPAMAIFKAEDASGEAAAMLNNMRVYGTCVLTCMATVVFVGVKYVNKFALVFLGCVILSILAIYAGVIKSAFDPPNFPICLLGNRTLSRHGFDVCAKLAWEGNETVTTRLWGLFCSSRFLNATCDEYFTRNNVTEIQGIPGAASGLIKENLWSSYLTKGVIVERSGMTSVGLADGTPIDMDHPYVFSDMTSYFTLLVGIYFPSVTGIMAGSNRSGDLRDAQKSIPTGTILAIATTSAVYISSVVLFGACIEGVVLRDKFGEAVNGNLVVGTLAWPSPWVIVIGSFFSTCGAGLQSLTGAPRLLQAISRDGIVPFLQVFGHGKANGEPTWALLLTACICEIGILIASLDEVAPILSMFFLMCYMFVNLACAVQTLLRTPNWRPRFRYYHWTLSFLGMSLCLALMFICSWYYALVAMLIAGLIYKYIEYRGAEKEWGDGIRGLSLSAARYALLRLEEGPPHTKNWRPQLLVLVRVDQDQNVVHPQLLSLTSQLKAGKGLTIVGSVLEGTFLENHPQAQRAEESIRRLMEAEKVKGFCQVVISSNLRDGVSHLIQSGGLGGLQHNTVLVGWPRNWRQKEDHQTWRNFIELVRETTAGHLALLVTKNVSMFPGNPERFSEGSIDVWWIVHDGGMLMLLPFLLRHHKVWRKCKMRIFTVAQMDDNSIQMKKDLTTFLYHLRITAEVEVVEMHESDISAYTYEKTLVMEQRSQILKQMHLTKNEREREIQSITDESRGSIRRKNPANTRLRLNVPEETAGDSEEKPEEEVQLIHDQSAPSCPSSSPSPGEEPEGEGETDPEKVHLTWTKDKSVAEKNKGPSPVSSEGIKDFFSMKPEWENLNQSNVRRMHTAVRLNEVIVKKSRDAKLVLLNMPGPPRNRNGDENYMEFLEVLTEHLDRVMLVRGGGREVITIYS
KCC2 sec1 – KCC2 (human) modulation, secondary assay; shares compounds with Cl transport mod; HEK293-KCC2, thallium flux, FluoZin2 fluorescence; stronger effect = higher value; 3,700 tested, 15% active; normalised thallium flux (F/F0 slope) at 10 µM;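 active means thallium flux slope above the same plate's solvent-only control mean plus 3 SD; inconclusive means the two replicate wells disagree; inactive means no significant difference from solvent-only control wells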
KCC2 bumet counter – bumetanide-insensitive thallium flux in KCC2 cells with ouabain, counter-screen. shares compounds with Cl transport mod. HEK293-KCC2 + bumetanide/ouabain, thallium flux FluoZin2; stronger effect = higher value. normalized thallium flux at 10 µM. 3,700 tested, 49% active. AID 1714;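 active means thallium entry rate above the same plate's blocked-transporter control wells by more than 3 SD; inconclusive means the two repeat wells disagree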;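 further: raw slope of fluorescence over initial fluorescence between 10 and 20 s after thallium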
KCC2 sec2 – KCC2 (human) modulation, second secondary assay; shares compounds with Cl transport mod; HEK293-KCC2, thallium flux FluoZin2 fluorescence; actives lie on both sides; F/F0 rise rate, 10–20 s post-thallium; normalized thallium flux at 10 µM; 3,700 tested, 23% active; AID 1715;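 active means thallium flux slope more than 3 SD above or below the plate's solvent-only control mean, mostly below; inconclusive means the two repeat wells disagreed; inactive means no significant shift from solvent-only controls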;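 further: raw slope with 0.1% DMSO as baseline and bumetanide as block control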
HEK counter1 – counter-screen for KCC2 modulators: effect in parental HEK293 cells | shares compounds with Cl transport mod | thallium flux FluoZin2, ouabain; baseline-ratio fluorescence slope, 10–20 s after thallium | thallium flux rate (normalised fluorescence) at 10 µM | 3,700 tested, 46% active;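 active means thallium flux rate significantly above the same plate's solvent-only control wells, beyond their mean plus 3 SD; inconclusive means the two replicate wells gave conflicting results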
KCC2 retest ouab – confirmation of human KCC2 modulators with ouabain. shares compounds with Cl transport mod. HEK293-KCC2, thallium flux FluoZin2 fluorescence; bidirectional: low = inhibitor, high = activator. raw Tl+ flux slope (below DMSO = inhibition, above = activation) at 10 µM. 3,700 tested, 48% active;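 active means thallium flux slope beyond 3 SD from same-plate DMSO control mean in most replicates, usually higher, sometimes lower; inconclusive means repeat tests gave conflicting results; inactive means no significant difference from controls in most replicates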;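 further: slope of initial-normalized fluorescence between seconds 10 and 20 after thallium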
HEK293 Tl flux2 – parental HEK flux effect, counter-screen 2 | 3,700 tested, 33% active | HEK293 parental, thallium flux FluoZin-2 fluorescence slope | thallium flux slope at 10 µM | shares compounds with Cl transport mod;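 active means thallium flux slope above the same plate's solvent-control mean plus 3 SD in both duplicate wells; inconclusive means duplicate wells that disagreed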;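 further: run without ouabain in cells lacking the KCC2 cotransporter; slope of fluorescence scaled to its starting value between 10 and 20 s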
An asterisk follows results filed as active.

Screening O=C(O)/C=C/c1cn(Cc2ccccc2Cl)nc1-c1ccccc1 returned Cl transport mod -5.08*, KCC2 sec1 0.00665, KCC2 bumet counter 0.00442, KCC2 sec2 0.0237*, HEK counter1 0.00734, KCC2 retest ouab 0.0115* and HEK293 Tl flux2 0.01.
Screening COc1ccc(SC[C@H](CC(C)C)N2CCN(CCc3ccccc3)CCC2=O)cc1 returned Cl transport mod -4.64*, KCC2 sec1 0.00609, KCC2 bumet counter 0.00357, KCC2 sec2 inconclusive, HEK counter1 0.0058*, KCC2 retest ouab 0.0133* and HEK293 Tl flux2 0.00872.
Cc1cc(C(=O)COC(=O)CN=C2NS(=O)(=O)c3ccccc32)c(C)n1CCc1ccc(Cl)cc1 was read as ROMK mod 0.288, Diaphorase inh 25.1, L major viab -5.6, Diaph act CS 0.7, WT yeast gro inh -9.9 and Cl transport mod 0.757.
For CCOc1ccc2nc(N3C(=O)CNC3=S)sc2c1 the results were ROMK mod -0.531, Cl transport mod 9.96*, KCC2 sec1 0.014*, KCC2 bumet counter 0.0306*, KCC2 sec2 0.0312, HEK counter1 0.0139*, KCC2 retest ouab 0.0255* and HEK293 Tl flux2 0.0123*.
Screening Cc1cccc(CN2CCC(CNC(=O)CSc3cc(=O)n(C)c4cc(Cl)ccc34)CC2)c1 returned Cl transport mod 0.787.
For Cc1csc(=Nc2ccccc2)n1Cc1ccco1 the results were ROMK mod -0.0432, Diaphorase inh 12.9, L major viab 2.7, Diaph act CS 0.9, WT yeast gro inh 12.7 and Cl transport mod 1.76.
`CC(=O)N1CCCN(Cc2cn(-c3cccc(C)c3)nc2-c2cccc(F)c2)CC1` gave Cl transport mod 0.705.
Cc1csc(NC(=O)CCNC(=O)c2ccc([N+](=O)[O-])cc2)n1 was read as ROMK mod 0.466, Diaphorase inh 14.3, L major viab 5.4, Diaph act CS 0.9, WT yeast gro inh -1.3 and Cl transport mod 0.716.
`CSc1nnc(-c2ccc(C(F)(F)F)nc2C)o1` gave Cl transport mod 0.348.
Screening O=C(CSc1nc2ccc(N3CCOCC3)cc2c(=O)n1CCc1ccccc1)NCC1CCCO1 (stereo not given) returned ROMK mod -0.0352, Diaphorase inh 47.8, L major viab 9.9, Diaph act CS 0.5, WT yeast gro inh 12.8, Cl transport mod 6.75*, KCC2 sec1 0.0163, KCC2 bumet counter 0.0159*, KCC2 sec2 0.029, HEK counter1 0.00897*, KCC2 retest ouab 0.0174 and HEK293 Tl flux2 0.013*.
Cc1ccccc1OCCSc1nnc(-c2cccnc2)n1N was read as Diaphorase inh 12.3, L major viab 1.3, Diaph act CS 0.9, WT yeast gro inh -2.6 and Cl transport mod -1.57.
O=C(Cn1[nH]c(=O)c2ccccc2c1=O)NC1CCN(Cc2ccccc2)CC1 was read as Diaphorase inh 1.2, L major viab 68.8*, Diaph act CS 1, WT yeast gro inh -1.0, Cl transport mod -4.34*, KCC2 sec1 0.0179, KCC2 bumet counter 0.00379, KCC2 sec2 0.0293, HEK counter1 0.00764, KCC2 retest ouab 0.017 and HEK293 Tl flux2 0.011.
For N#CC1=C(SCC(=O)Nc2ccccc2)NC(=O)CC1c1ccc(O)cc1 (stereo not given) the results were Diaphorase inh 30.8, L major viab -1.4, Diaph act CS 0.7, WT yeast gro inh 16.9 and Cl transport mod 0.0322.
For O=C(c1ccc(N2CCN(C3CC(=O)N(c4ccc(F)cc4)C3=O)CC2)cc1)c1cccnc1 (stereo not given) the results were Diaphorase inh 8.8, L major viab 1.6, Diaph act CS 0.9 and WT yeast gro inh -8.6.
`CCc1n[nH]c(=S)n1/N=C/c1ccc(N(C)c2ccccc2)cc1` gave ROMK mod -0.219, Diaphorase inh 20.9, L major viab 28.5, Diaph act CS 0.8, WT yeast gro inh 72.4*, Cl transport mod 9.54*, KCC2 sec1 0.00979, KCC2 bumet counter 0.019*, KCC2 sec2 0.0324, HEK counter1 0.029*, KCC2 retest ouab 0.026* and HEK293 Tl flux2 0.0119.
Screening Cc1ccc(S(=O)(=O)Oc2ccccc2/C=C2\SC(=O)NC2=O)cc1 returned ROMK mod -0.277, Diaphorase inh 19.4, L major viab 2.4, Diaph act CS 0.8, WT yeast gro inh -10.3, Cl transport mod -6.01*, KCC2 sec1 inconclusive, KCC2 bumet counter 0.004, KCC2 sec2 0.0238*, HEK counter1 0.00658*, KCC2 retest ouab 0.0147* and HEK293 Tl flux2 0.0103.
`COc1ccc2[nH]c3c(NCCN4CCCCC4)ncnc3c2c1` gave Diaphorase inh -1.9, L major viab 40.1, Diaph act CS 1, WT yeast gro inh -4.9, Cl transport mod -5.21*, KCC2 sec1 0.00678, KCC2 bumet counter 0.00459, KCC2 sec2 0.0284, HEK counter1 0.00732, KCC2 retest ouab 0.0192 and HEK293 Tl flux2 0.0106.
Screening CC1Cc2ccccc2N1C(=O)c1ccc(N2CCCCC2)c([N+](=O)[O-])c1 (stereo not given) returned Diaphorase inh 34.1, L major viab 4.4, Diaph act CS 0.7, WT yeast gro inh 43.1, Cl transport mod -4.73*, KCC2 sec1 0.0106, KCC2 bumet counter inconclusive, KCC2 sec2 inconclusive, HEK counter1 0.00686, KCC2 retest ouab 0.0135* and HEK293 Tl flux2 0.0101.

Screening data from PubChem BioAssay.
